Measurements as given in ChEMBL document CHEMBL1125595 (1991).
Values after ≈ are worked out from the molar mass of the structure shown.

Columns and labels:
[1] = system: Vero; assay: Antiviral activity determined by plaque reduction assay of HSV-2 (G) in vero cells; type: functional; details: Chlorocebus sabaeus, read-out: ID50 (the source's name)
How it was run: (§1)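 Plaque reduction assay: HSV strains in Vero cells and HCMV in MRC-5 cells. ID50 is the dose giving a 50% fall in plaque numbers relative to untreated controls.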

[2] = system: Vero; assay: Anticellular activity was determined by cell proliferation assay in vero cells.; details: Chlorocebus sabaeus, read-out: ID50 (the source's name)
[3] = system: MRC5; assay: Antiviral activity determined by plaque reduction assay of HCMV (AD-169) in MRC-5 cells; type: functional; details: Homo sapiens, read-out: ID50 (the source's name); how it was run: as §1
[4] = system: Vero; assay: Antiviral activity determined by plaque reduction assay of HSV-1 (BWS) in vero cells; type: functional; details: Chlorocebus sabaeus, read-out: ID50 (the source's name); how it was run: as §1
[5] = system: Mus musculus; assay: Compound tested for its effect on mean survival time in mice against HSV-1(BWS) at a dose of 100 mg/kg.; type: functional
How it was run: (§2)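 Female Swiss-Webster mice of about 20 g were infected intraperitoneally with 5 × 10^4 PFU HSV-1 (BWS). Compound was given intraperitoneally twice daily for 5 consecutive days, starting 3 h postinfection. A saline placebo group served as control. Deaths were recorded for 21 days, and survivors and mean survival time in days were taken at the day-21 endpoint.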

[6] = system: Mus musculus; assay: Compound tested for its effect on mean survival time in mice against HSV-1(BWS) at a dose of 300 mg/kg.; type: functional; how it was run: as §2
[7] = system: Mus musculus; assay: Antiviral activity in terms of percentage survival at a dose of 100 mg/kg after intraperitoneal inoculation of HSV-1(BWS) in mice (9/10); type: functional; details: ip; how it was run: as §2
[8] = system: Mus musculus; assay: Antiviral activity in terms of percentage survival at a dose of 300 mg/kg after intraperitoneal inoculation of HSV-1(BWS) in mice (10/10); type: functional; details: ip; how it was run: as §2
[9] = system: Mus musculus; assay: Antiviral activity in terms of percentage survival at a dose of 100 mg/kg after intraperitoneal inoculation of HSV-1(BWS) in mice (7/10); type: functional; details: ip; how it was run: as §2
[10] = system: Mus musculus; assay: Antiviral activity in terms of percentage survival at a dose of 300 mg/kg after intraperitoneal inoculation of HSV-1(BWS) in mice (6/7); type: functional; details: ip; how it was run: as §2

| Structure (SMILES) | IC50 [1] | IC50 [2] | IC50 [3] | IC50 [4] | MST [5] | MST [6] | survival at 100 mg/kg [7] | survival at 300 mg/kg [8] | survival at 100 mg/kg [9] | survival at 300 mg/kg [10] |
| --- | --- | --- | --- | --- | --- | --- | --- | --- | --- | --- |
| N.Nc1ncnc2c1ncn2CC(CO)CCP(=O)(O)O (configuration not stated) | > 100 µg/mL | > 100 µg/mL | > 100 µg/mL | – | – | – | – | – | – | – |
| N.Nc1ccn(CC(CO)CCP(=O)(O)O)c(=O)n1 (configuration not stated) | > 100 µg/mL | > 100 µg/mL | > 100 µg/mL | – | – | – | – | – | – | – |
| CC(OCn1cnc2c(O)nc(N)nc21)OCP(=O)(O)O (configuration not stated) | > 100 µg/mL | > 100 µg/mL | > 100 µg/mL | > 100 µg/mL | – | – | – | – | – | – |
| Cc1cn(COCOCP(=O)([O-])[O-])c(=O)[nH]c1=O.[Na+].[Na+] | > 100 µg/mL | > 100 µg/mL | > 100 µg/mL | > 100 µg/mL | – | – | – | – | – | – |
| Nc1nc(O)c2ncn(COC(CO)OCP(=O)([O-])[O-])c2n1.[Na+].[Na+] (configuration not stated) | 8.2 µg/mL | > 100 µg/mL | 0.9 µg/mL | 3.3 µg/mL | – | – | – | – | – | – |
| Nc1ccn(COCOCP(=O)([O-])[O-])c(=O)n1.[Na+].[Na+] | > 100 µg/mL | > 100 µg/mL | > 100 µg/mL | > 100 µg/mL | – | – | – | – | – | – |
| Nc1nc(O)c2ncn(COCOCP(=O)([O-])[O-])c2n1.[Na+].[Na+] | 11 µg/mL | > 100 µg/mL | 5 µg/mL | 2.6 µg/mL | 20.4 days | 21 days | 90% | 100% | – | – |
| Nc1ncnc2c1ncn2COCOCP(=O)([O-])[O-].[Na+].[Na+] | > 100 µg/mL | > 100 µg/mL | > 100 µg/mL | > 100 µg/mL | – | – | – | – | – | – |
| COC(CO)OCn1cnc2c(O)nc(N)nc21 (configuration not stated) | > 100 µg/mL | > 100 µg/mL | > 100 µg/mL | > 100 µg/mL | – | – | – | – | – | – |
| N.Nc1nc(O)c2ncn(CC(CO)CCP(=O)(O)O)c2n1 (configuration not stated) | > 100 µg/mL | > 100 µg/mL | > 100 µg/mL | – | – | – | – | – | – | – |
| Nc1nc2c(ncn2COCCO)c(=O)[nH]1 [ACYCLOVIR] | 2.4 µg/mL (≈ 10.7 µM) | > 100 µg/mL | 38.4 µg/mL (≈ 171 µM) | 0.5 µg/mL (≈ 2.22 µM) | – | 20 days | – | – | 70% | 86% |
| Nc1nc2c(ncn2CCOCP(=O)(O)O)c(=O)[nH]1 [GS-438] | 0.69 µg/mL (≈ 2.39 µM) | 5 µg/mL (≈ 17.3 µM) | 0.04 µg/mL (≈ 0.138 µM) | 0.08 µg/mL (≈ 0.277 µM) | – | – | – | – | – | – |
